Laboratory results taken from ChEMBL document CHEMBL3621107, “Ring fusion strategy for synthesis and lead optimization of sulfur-substituted anthra[1,2-c][1,2,5]thiadiazole-6,11-dione derivatives as promising scaffold of antitumor agents” (Eur J Med Chem, 2015).
The source made the active and inactive calls. The rule behind the calls is not given here.

Tests used:
M14 = test: Cytotoxicity against human M14 cells after 48 hrs by SRB assay; format: functional; conditions: M14, 48 h
Summary of the method: (§1)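 NCI-60 human tumour cell panel screen, second stage, run by the NCI Developmental Therapeutics Program. Compounds were tested at five concentrations (0.01, 0.1, 1, 10 and 100 μM). Percentage growth was plotted against log10 concentration for each cell line. GI50, TGI and LC50 were taken from these dose-response curves.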

SK-MEL-5 = test: Cytotoxicity against human SK-MEL-5 cells after 48 hrs by SRB assay; format: functional; conditions: SK-MEL-5, 48 h
Summary of the method: (§2)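 Second-stage NCI-60 panel run by the NCI Developmental Therapeutics Program, covering nine tumour subpanels. Five concentrations were tested: 0.01, 0.1, 1, 10 and 100 μM. Percentage growth at each level was plotted against log10 drug concentration. GI50, TGI and LC50 were read from these dose-response curves. Subpanel MID values were divided into the full-panel MID to give selectivity ratios.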

DU-145 [1] = test: Cytotoxicity against human DU145 cells after 48 hrs by SRB assay; format: functional; conditions: DU-145, 48 h; summary of the method: as §1
HOP-92 = test: Cytotoxicity against human HOP92 cells after 48 hrs by SRB assay; format: functional; conditions: HOP-92, 48 h; summary of the method: as §1
OVCAR-4 = test: Cytotoxicity against human OVCAR4 cells after 48 hrs by SRB assay; format: functional; conditions: OVCAR-4, 48 h; summary of the method: as §2
[2] = Cytotoxicity against human colon cancer cells assessed as growth inhibition after 48 hrs by SRB assay; format: functional; conditions: Cancer cell lines
Summary of the method: (§3)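 Values come from the NCI-60 five-dose panel (0.01–100 µM). The subpanel MID is the mean GI50 over the lines of that tumour subpanel. The selectivity ratio is the full-panel MID divided by the subpanel MID; 3–6 is rated moderate and >6 high.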

[3] = Cytotoxicity against human ovarian cancer cells assessed as growth inhibition after 48 hrs by SRB assay; format: functional; conditions: Cancer cell lines; summary of the method: as §3
UACC-62 = test: Cytotoxicity against human UACC62 cells after 48 hrs by SRB assay; format: functional; conditions: UACC-62, 48 h
Summary of the method: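 NCI-60 five-dose study run by NCI DTP at 0.01, 0.1, 1, 10 and 100 µM. Percentage growth at each level was plotted against log10 concentration for each line, and GI50, TGI and LC50 were read from the dose-response curves.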

MDA-MB-435 = test: Cytotoxicity against human MDA-MB-435 cells after 48 hrs by SRB assay; format: functional; conditions: MDA-MB-435, 48 h; summary of the method: as §2
DU-145 [4] = test: Induction of apoptosis in human DU145 cells assessed as early apoptotic cells at 3 to 12 uM after 24 hrs by flow cytometry; format: functional, cell-based
[5] = Cytotoxicity against human RWPE1 cells assessed as survival rate after 72 hrs by MTT assay; format: cell-based, RWPE-1; conditions: RWPE1 cells, read-out: Survival
Summary of the method: (§4)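 About 2×10^3 cells/well preincubated 24 h at 37 °C, 5% CO2. Compound freshly dissolved in DMSO, diluted into complete medium and added at various concentrations (vehicle 0.1% DMSO) for 72 h. MTT added for 3 h at 37 °C, absorbance read at 570 nm, survival rate derived.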

DU-145 [6] = test: Induction of apoptosis in human DU145 cells assessed as decrease in total PARP at 3 to 12 uM after 48 hrs by Western blotting; format: functional, cell-based
DU-145 [7] = test: Induction of apoptosis in human DU145 cells assessed as decreased levels of Bcl-2 at 3 to 18 uM after 48 hrs by Western blotting; format: functional, cell-based
Summary of the method: (§5)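 DU-145 lysates were analysed by immunoblot for cyclin D1 and Bcl-2 after dosing across a concentration range. Cells were lysed on ice and cleared by centrifugation. Protein was quantified by Bradford, run on 12% SDS-PAGE and transferred to PVDF, with chemiluminescent detection. α-Tubulin served as loading control; n=3 independent experiments.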

[8] = target: Mitogen-activated protein kinase; ERK1/ERK2 (Homo sapiens) (UniProt P27361+P28482); test: Inhibition of human ERK1/2 phosphorylation in human DU145 cells after 48 hrs by Western blotting; format: cell-based; conditions: DU-145
Chain of Mitogen-activated protein kinase; ERK1/ERK2 (Homo sapiens) (P27361 whole entry, looked up): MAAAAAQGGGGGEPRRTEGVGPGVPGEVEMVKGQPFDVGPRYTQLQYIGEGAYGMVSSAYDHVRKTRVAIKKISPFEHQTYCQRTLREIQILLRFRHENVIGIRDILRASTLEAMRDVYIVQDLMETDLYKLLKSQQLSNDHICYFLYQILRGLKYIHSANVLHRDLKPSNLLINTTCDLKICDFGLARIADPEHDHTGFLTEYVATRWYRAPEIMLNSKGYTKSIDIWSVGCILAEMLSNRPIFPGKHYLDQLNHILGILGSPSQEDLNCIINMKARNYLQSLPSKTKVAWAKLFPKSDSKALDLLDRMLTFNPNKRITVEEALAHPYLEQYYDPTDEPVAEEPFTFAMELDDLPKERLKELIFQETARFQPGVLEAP
Chain of Mitogen-activated protein kinase; ERK1/ERK2 (Homo sapiens) (P28482 whole entry, looked up): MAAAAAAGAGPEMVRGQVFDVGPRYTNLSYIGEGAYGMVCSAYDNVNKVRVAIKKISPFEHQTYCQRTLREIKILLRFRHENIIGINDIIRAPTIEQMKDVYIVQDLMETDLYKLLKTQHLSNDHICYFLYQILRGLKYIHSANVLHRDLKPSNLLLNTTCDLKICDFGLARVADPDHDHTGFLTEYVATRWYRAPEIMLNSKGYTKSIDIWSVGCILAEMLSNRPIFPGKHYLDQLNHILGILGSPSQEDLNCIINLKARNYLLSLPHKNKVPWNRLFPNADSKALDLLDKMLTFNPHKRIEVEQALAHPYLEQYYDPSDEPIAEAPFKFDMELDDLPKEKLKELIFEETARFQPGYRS
Summary of the method: (§6)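 DU-145 cells were treated at 3, 12 and 18 µM and phospho-ERK1/2 and phospho-p38 were assessed by Western blot. Lysis was on ice with centrifugation, then Bradford protein assay, 12% SDS-PAGE, PVDF transfer and chemiluminescent detection.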

DU-145 [9] = test: Induction of apoptosis in human DU145 cells assessed as cleaved caspase 3 at 3 to 12 uM after 48 hrs by Western blotting; format: functional, cell-based
Summary of the method: (§7)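 DU-145 cells were exposed to various concentrations for 48 h. Cells were washed in PBS and lysed on ice for 30 min, then spun at 120000g for 15 min. Protein was measured by Bradford, run on 12% SDS-PAGE and blotted to PVDF. Blots were probed for cleaved PARP and cleaved caspase-3 with chemiluminescent detection and β-actin as loading control; n=3 independent experiments.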

[10] = Cytotoxicity against human SV-HUC1 cells assessed as survival rate after 72 hrs by MTT assay; format: cell-based; conditions: SV-HUC1 cells, read-out: Survival
Summary of the method: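 SV-HUC-1 cells grown in Ham's F-12K with 5% heat-inactivated fetal calf serum, 37 °C, 5% CO2. About 2×10^3 cells/well plated for 24 h, then a range of compound concentrations (DMSO stock diluted into medium; vehicle 0.1% DMSO) for 72 h. MTT added for 3 h at 37 °C; absorbance 570 nm.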

DU-145 [11] = test: Induction of apoptosis in human DU145 cells assessed as cell rounding and shrinkage at 5 uM after 24 hrs by phase contrast microscopy analysis; format: functional, cell-based
Summary of the method: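 DU-145 cells were seeded at 5×10^5 per 10 cm dish and treated with various concentrations for 24 h. Unfixed cells were examined and photographed by phase-contrast microscopy for rounding and shrinkage.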

[12] = Cytotoxicity against human WPMY-1cells assessed as survival rate after 72 hrs by MTT assay; format: cell-based; conditions: WPMY-1 cells, read-out: Survival; summary of the method: as §4
[13] = target: MAP kinase p38 (Homo sapiens) (UniProt O15264+Q15759+Q16539+P53778); test: Inhibition of human p38 phosphorylation in human DU145 cells after 48 hrs by Western blotting; format: cell-based; conditions: DU-145; summary of the method: as §6
DU-145 [14] = test: Induction of apoptosis in human DU145 cells assessed as increase in cleaved PARP at 3 to 12 uM after 48 hrs by Western blotting; format: functional, cell-based; summary of the method: as §7
DU-145 [15] = test: Induction of apoptosis in human DU145 cells assessed as decreased levels of cyclin D1 at 3 to 18 uM after 48 hrs by Western blotting; format: functional, cell-based; summary of the method: as §5

SMILES | GI50 (M14) | LC50 (M14) | TGI (M14) | GI50 (SK-MEL-5) | LC50 (SK-MEL-5) | TGI (SK-MEL-5) | GI50 (DU-145 [1]) | LC50 (DU-145 [1]) | TGI (DU-145 [1]) | GI50 (HOP-92) | LC50 (concentration giving 50% net cell kill) (HOP-92) | TGI (HOP-92) | GI50 (OVCAR-4) | LC50 (OVCAR-4) | TGI (OVCAR-4) | GI50 [2] | GI50 [3] | GI50 (UACC-62) | LC50 (UACC-62) | TGI (UACC-62) | further results
O=C1c2ccccc2C(=O)c2c1cc(Sc1ccc(F)cc1F)c1nsnc21 | 3.72 µM | 43 µM | 15.8 µM | 1.41 µM | 5.72 µM | 2.84 µM | 6.3 µM | 45 µM | 18.7 µM | 2.03 µM | 16.3 µM | 5.01 µM | 0.34 µM | 4.18 µM | 1.38 µM | 7.43 µM | 2.7 µM | 1.73 µM | 12.9 µM | 4.37 µM | GI50 (MDA-MB-435): 1.94 µM; LC50 (MDA-MB-435): 7.07 µM; TGI (MDA-MB-435): 3.7 µM
O=C1c2ccccc2C(=O)c2c1cc(SCc1ccccc1)c1nsnc21 | 26 µM | > 50 µM | > 50 µM | 7.17 µM | 49.8 µM | 21.2 µM | 10.2 µM | 38.8 µM | 19.9 µM | 6.05 µM | > 50 µM | > 50 µM | 6.05 µM | 29 µM | 13.2 µM | 16.1 µM | 8.4 µM | 8.22 µM | 33.7 µM | 18.6 µM | GI50 (MDA-MB-435): 9.19 µM; LC50 (MDA-MB-435): 37.3 µM; TGI (MDA-MB-435): 18.5 µM
O=C1c2ccccc2C(=O)c2c1cc(Sc1ccccc1Br)c1nsnc21 | 17.4 µM | > 50 µM | > 50 µM | 5.08 µM | 24.3 µM | 11.1 µM | 21.5 µM | > 50 µM | > 50 µM | 18.4 µM | > 50 µM | > 50 µM | 2.78 µM | 30.1 µM | 10.1 µM | 21.4 µM | 11.2 µM | 12 µM | > 50 µM | 40.8 µM | GI50 (MDA-MB-435): 9.23 µM; LC50 (MDA-MB-435): 32.7 µM; TGI (MDA-MB-435): 17.4 µM
CC(C)Sc1cc2c(c3nsnc13)C(=O)c1ccccc1C2=O | 1.54 µM | 6.53 µM | 3.18 µM | 1.29 µM | 5.23 µM | 2.6 µM | 1.45 µM | 26.4 µM | 6.64 µM | 0.32 µM | 14.5 µM | 2.18 µM | 0.36 µM | 3.67 µM | 1.34 µM | 4.94 µM | 1.08 µM | 1.35 µM | 5.26 µM | 2.67 µM | Activity (DU-145 [4]): Active; viability at 72 h [5]: 60%; Activity (DU-145 [6]): Active; Activity (DU-145 [7]): Active; inhibition [8]: Active; Activity (DU-145 [9]): Active; viability at 72 h [10]: 80%; Activity (DU-145 [11]): Active; viability at 72 h [12]: 50%; inhibition [13]: Active; GI50 (MDA-MB-435): 0.2 µM; LC50 (MDA-MB-435): 0.74 µM; TGI (MDA-MB-435): 0.39 µM; Activity (DU-145 [14]): Active; Activity (DU-145 [15]): Active
O=C1c2ccccc2C(=O)c2c1cc(Sc1cccc(Cl)c1)c1nsnc21 | 1.66 µM | 6.94 µM | 3.39 µM | 0.99 µM | 4.87 µM | 2.21 µM | 2.27 µM | 14.3 µM | 5.09 µM | 2.3 µM | 15.8 µM | 5.23 µM | 0.31 µM | 6.71 µM | 0.94 µM | 10.5 µM | 1.52 µM | 1.6 µM | 6.54 µM | 3.26 µM | GI50 (MDA-MB-435): 1.53 µM; LC50 (MDA-MB-435): 7.24 µM; TGI (MDA-MB-435): 3.33 µM
